In ChEMBL document CHEMBL1123497, “Structure-activity studies of 4,6-disubstituted 2-(morpholinocarbonyl)furo[3,2-b]indole derivatives with analgesic and antiinflammatory activities” (1986):

Columns and labels:
Type in all cases: functional
Mus musculus [1] = species: Mus musculus; test: Inhibition of acetic acid induced writhing in mice.
Summary of the method: (§1)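 Mice received drug orally 30 min before an ip injection of 0.7% acetic acid (10 mL/kg). Writhes were counted 10–20 min after injection, and % inhibition was taken against a control group. ED50 and 95% confidence limits came from the Litchfield–Wilcoxon method.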

Mus musculus [2] = species: Mus musculus; test: Analgesic activity by acetic acid writhing assay in mice; set-up: concentration or dose not given beside the values; summary of the method: as §1
Rattus norvegicus [3] = test: Antiinflammatory activity by Carrageenan edema assay in rats; set-up: concentration or dose not given beside the values; unit not given here
Summary of the method: (§2)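 Groups of six male Wistar rats (130–170 g) were dosed orally 60 min before a subplantar injection of 0.5% λ-carrageenin suspension (0.1 mL/rat) into the left hind paw. Foot volume was measured every 60 min for 360 min, and % swelling was compared with controls. ED50 and 95% confidence limits came from Litchfield–Wilcoxon. Screening used % edema inhibition at 100 mg/kg po.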

Mus musculus [4] = species: Mus musculus; test: Compound was evaluated for analgesic activity in Pressure test in mice
Summary of the method: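 Groups of 10 male ddY mice (19–24 g) were dosed orally, and pain threshold to pressure was measured every 30 min for 120 min. A postdrug threshold raised more than 50% over the predrug value counted as positive. ED50 and 95% confidence limits came from Litchfield–Wilcoxon.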

Rattus norvegicus [5] = species: Rattus norvegicus; test: Compound was evaluated for analgesic activity in Adjuvant-induced arthritic pain test in rats
Summary of the method: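 Groups of six male SD rats (160–200 g) received 0.5% Mycobacterium butyricum suspension (0.1 mL/rat) intradermally into the distal tail. After 15–18 days, rats that vocalized on gentle flexion were dosed orally, and the pain response was checked every 60 min for 300 min. Absence of response counted as positive. ED50 and 95% confidence limits came from Litchfield–Wilcoxon.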

Rattus norvegicus [6] = species: Rattus norvegicus; test: Compound was evaluated for analgesic activity in Randall-Selitto test in normal foot rats
Rattus norvegicus [7] = test: Compound was evaluated for antiinflammatory activity in rats by carrageenan edema test; summary of the method: as §2
Rattus norvegicus [8] = species: Rattus norvegicus; test: Compound was evaluated for antipyretic activity in rats by yeast induced fever test
Summary of the method: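 Groups of six male Wistar rats (190–210 g) received 7.5% yeast suspension sc (10 mL/kg). Rats whose temperature rose by more than 1 °C were dosed orally 180 min later. Body temperature was recorded automatically every 60 min for 360 min, and % inhibition was compared with controls. ED50 and 95% confidence limits came from Litchfield–Wilcoxon.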

Rattus norvegicus [9] = species: Rattus norvegicus; test: Compound was evaluated for analgesic activity in Randall-Selitto test in inflamed foot rats
Summary of the method: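 Groups of six male Wistar rats (90–110 g) received 20% yeast suspension (0.1 mL/rat) subplantar into the right hind paw, then oral drug 120 min later. Pain threshold was read every 60 min for 240 min. A rise of more than 50% over the control group counted as positive. ED50 and 95% confidence limits came from Litchfield–Wilcoxon.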

Mus musculus [10] = species: Mus musculus; test: Compound was evaluated for analgesic activity in Acetic acid writhing assay in mice; summary of the method: as §1
Rattus norvegicus [11] = test: Compound was evaluated for antiinflammatory activity by Carrageenan edema assay in rats; summary of the method: as §2

| Compound | ED50 (Mus musculus [1]) [mg/kg] | Inhibition (Mus musculus [2]) [%] | Inhibition (Rattus norvegicus [3]) | further results |
| --- | --- | --- | --- | --- |
| CCCCC(=O)n1c2cc(C(F)(F)F)ccc2c2oc(C(=O)N3CCOCC3)cc21 | 34.5 | 3 | 3 |  |
| CC(C)OC(=O)n1c2cc(F)ccc2c2oc(C(=O)N3CCOCC3)cc21 |  | 2 | 1 |  |
| COc1ccc2c3oc(C(=O)N4CCOCC4)cc3n(C(=O)OCC(C)C)c2c1 |  | 3 | 1 |  |
| CCCOC(=O)n1c2cc(Cl)ccc2c2oc(C(=O)N3CCOCC3)cc21 |  | 2 | 2 |  |
| CC(C)CCCn1c2cc(C(F)(F)F)ccc2c2oc(C(=O)N3CCOCC3)cc21 | 6 | 3 | 3 |  |
| CC(C)COC(=O)n1c2cc(F)ccc2c2oc(C(=O)N3CCOCC3)cc21 |  | 2 | 1 |  |
| CC(C)OC(=O)n1c2cc(Cl)ccc2c2oc(C(=O)N3CCOCC3)cc21 | 21.4 | 3 | 3 |  |
| COC(=O)n1c2cc(Cl)ccc2c2oc(C(=O)N3CCOCC3)cc21 |  | 1 | 1 |  |
| CCOC(=O)n1c2cc(C(F)(F)F)ccc2c2oc(C(=O)N3CCOCC3)cc21 | 35.6 | 3 | 3 |  |
| O=C(Cn1c(=O)sc2ccc(Cl)cc21)N1CCN(CCO)CC1 [TIARAMIDE] | 74 |  |  | ED50 (Mus musculus [4]): 116 mg/kg; ED50 (Rattus norvegicus [5]): 176 mg/kg; ED50 (Rattus norvegicus [6]): > 160 mg/kg; ED50 (Rattus norvegicus [7]): 119 mg/kg; ED50 (Rattus norvegicus [8]): 171 mg/kg; ED50 (Rattus norvegicus [9]): 94.6 mg/kg |
| CCCCn1c2cc(C(F)(F)F)ccc2c2oc(C(=O)N3CCOCC3)cc21 | 29.5 | 3 | 3 |  |
| COC(=O)n1c2cc(OC)ccc2c2oc(C(=O)N3CCOCC3)cc21 |  | 1 | 1 |  |
| COc1ccc2c3oc(C(=O)N4CCOCC4)cc3n(C(=O)OC(C)C)c2c1 |  | 2 | 1 |  |
| COC(=O)n1c2cc(C(F)(F)F)ccc2c2oc(C(=O)N3CCOCC3)cc21 |  | 1 | 1 |  |
| CCOC(=O)n1c2cc(O)ccc2c2oc(C(=O)N3CCOCC3)cc21 |  | 2 | 1 |  |
| CCOC(=O)n1c2cc(C)ccc2c2oc(C(=O)N3CCOCC3)cc21 |  | 2 | 3 |  |
| CCCCCCCCn1c2cc(C(F)(F)F)ccc2c2oc(C(=O)N3CCOCC3)cc21 |  |  | 3 |  |
| CCCCOC(=O)n1c2cc(C)ccc2c2oc(C(=O)N3CCOCC3)cc21 |  | 2 | 1 |  |
| CCCCC(CC)C(=O)n1c2cc(C(F)(F)F)ccc2c2oc(C(=O)N3CCOCC3)cc21 (stereo unspecified) | 0.7 | 3 | 3 | ED50 (Mus musculus [10]): 0.7 mg/kg; ED50 (Mus musculus [4]): 7 mg/kg; ED50 (Rattus norvegicus [5]): 1.7 mg/kg; ED50 (Rattus norvegicus [6]): 5.9 mg/kg; ED50 (Rattus norvegicus [7]): 5.4 mg/kg; ED50 (Rattus norvegicus [8]): 0.059 mg/kg; ED50 (Rattus norvegicus [9]): 1.7 mg/kg |
| CCCOC(=O)n1c2cc(OC)ccc2c2oc(C(=O)N3CCOCC3)cc21 |  | 2 | 1 |  |
| CC(C)(C)C(=O)n1c2cc(C(F)(F)F)ccc2c2oc(C(=O)N3CCOCC3)cc21 |  | 3 | 1 |  |
| CCCCCCn1c2cc(C(F)(F)F)ccc2c2oc(C(=O)N3CCOCC3)cc21 | 7.7 | 3 | 3 |  |
| CCCCOC(=O)n1c2cc(Cl)ccc2c2oc(C(=O)N3CCOCC3)cc21 |  | 3 | 2 |  |
| CC(C)CC(=O)n1c2cc(C(F)(F)F)ccc2c2oc(C(=O)N3CCOCC3)cc21 | 6 | 3 | 3 |  |
| CCCCOC(=O)n1c2cc(F)ccc2c2oc(C(=O)N3CCOCC3)cc21 |  | 2 | 1 |  |
| COC(=O)n1c2ccccc2c2oc(C(=O)N3CCOCC3)cc21 |  | 1 |  | Inhibition (Rattus norvegicus [11]): 2% |
| CC(C)Cn1c2cc(C(F)(F)F)ccc2c2oc(C(=O)N3CCOCC3)cc21 |  | 2 | 3 |  |

| Compound | ED50 (Mus musculus [1]) [mg/kg] | Inhibition (Mus musculus [2]) [%] | Inhibition (Rattus norvegicus [3]) | further results |
| --- | --- | --- | --- | --- |
| CCOC(=O)n1c2cc(F)ccc2c2oc(C(=O)N3CCOCC3)cc21 |  | 1 | 1 |  |
| CCCCCn1c2cc(C(F)(F)F)ccc2c2oc(C(=O)N3CCOCC3)cc21 | 10.9 | 3 | 3 |  |
| CCCCOC(=O)n1c2cc(OC)ccc2c2oc(C(=O)N3CCOCC3)cc21 |  | 2 | 1 |  |
| CCCCCCCn1c2cc(C(F)(F)F)ccc2c2oc(C(=O)N3CCOCC3)cc21 | 17.8 | 3 | 3 |  |
| CC(C)C(=O)n1c2cc(C(F)(F)F)ccc2c2oc(C(=O)N3CCOCC3)cc21 | 7.3 | 3 | 3 |  |
| CC(C)COC(=O)n1c2ccccc2c2oc(C(=O)N3CCOCC3)cc21 |  | 1 | 1 |  |
| CCOC(=O)n1c2cc(OC)ccc2c2oc(C(=O)N3CCOCC3)cc21 |  | 1 | 1 |  |
| CC(C)COC(=O)n1c2cc(C(F)(F)F)ccc2c2oc(C(=O)N3CCOCC3)cc21 |  | 2 | 2 |  |
| CCOC(=O)n1c2ccccc2c2oc(C(=O)N3CCOCC3)cc21 |  | 1 | 1 |  |
| Cc1ccc2c3oc(C(=O)N4CCOCC4)cc3n(C(=O)OC(C)C)c2c1 | 26 | 3 | 3 |  |
| CCCCOC(=O)n1c2cc(C(F)(F)F)ccc2c2oc(C(=O)N3CCOCC3)cc21 | 21.4 | 3 | 3 |  |
| CCCOC(=O)n1c2ccccc2c2oc(C(=O)N3CCOCC3)cc21 |  | 1 | 1 |  |
| CCCCOC(=O)n1c2ccccc2c2oc(C(=O)N3CCOCC3)cc21 |  | 1 | 1 |  |
| CC(C)OC(=O)n1c2cc(C(F)(F)F)ccc2c2oc(C(=O)N3CCOCC3)cc21 | 4.7 | 3 | 3 |  |
| CCCCCCCCC(=O)n1c2cc(C(F)(F)F)ccc2c2oc(C(=O)N3CCOCC3)cc21 |  | 3 | 2 |  |
| COC(=O)n1c2cc(O)ccc2c2oc(C(=O)N3CCOCC3)cc21 |  | 1 | 1 |  |
| CC(C)COC(=O)n1c2cc(Cl)ccc2c2oc(C(=O)N3CCOCC3)cc21 |  | 2 | 2 |  |
| CCCOC(=O)n1c2cc(C)ccc2c2oc(C(=O)N3CCOCC3)cc21 |  | 2 | 1 |  |
| CCCOC(=O)n1c2cc(C(F)(F)F)ccc2c2oc(C(=O)N3CCOCC3)cc21 | 34.6 | 3 | 3 |  |
| COC(=O)n1c2cc(C)ccc2c2oc(C(=O)N3CCOCC3)cc21 |  | 1 | 2 |  |
| Cc1ccc2c3oc(C(=O)N4CCOCC4)cc3n(C(=O)OCC(C)C)c2c1 |  | 2 | 2 |  |
| CCCOC(=O)n1c2cc(F)ccc2c2oc(C(=O)N3CCOCC3)cc21 |  | 2 | 1 |  |
| CC(C)CCn1c2cc(C(F)(F)F)ccc2c2oc(C(=O)N3CCOCC3)cc21 | 5.1 | 3 | 3 |  |
| CC(C)OC(=O)n1c2ccccc2c2oc(C(=O)N3CCOCC3)cc21 |  | 2 | 2 |  |
| COC(=O)n1c2cc(F)ccc2c2oc(C(=O)N3CCOCC3)cc21 |  | 1 | 1 |  |
| CC(C)=CCn1c2cc(C(F)(F)F)ccc2c2oc(C(=O)N3CCOCC3)cc21 | 10.1 | 3 | 3 |  |
| CCOC(=O)n1c2cc(Cl)ccc2c2oc(C(=O)N3CCOCC3)cc21 |  | 1 | 2 |  |
